# Measurements of several laboratories.
SMILES,target or system,assay,test system,setting,measurement,result
O=c1ccc2cc(O)c(OCCCCCn3ccnc3)cc2o1,HepG2.2.15,"cell growth or viability, MTT",,9 days,CC50,140 µM
CCOC(=O)c1ncn2c1[C@H](C)N=C(c1ccccc1F)c1cc(C3CC3)ccc1-2,,metabolic stability,"human, liver microsomes",20 min,compound remaining,< 5%
Cc1ncc2n1-c1ccc(Cl)cc1C(c1ccccc1F)=NC2,,metabolic stability,"human, hepatocytes","1 µM, 4 h",compound remaining,26%
Cc1ncc2n1-c1ccc(Cl)cc1C(c1ccccc1F)=NC2,,metabolic stability,"human, liver microsomes","1 µM, 30 min",compound remaining,< 7%
COc1cc([C@@H]2c3cc4c(cc3[C@H](O)[C@H]3COC(=O)[C@H]23)OCO4)cc(OC)c1OC,L6,"cell growth or viability, resazurin",,72 h,IC50,0.169 µM
Cc1nccn1CCCCOc1cc2oc(=O)ccc2cc1O,HepG2.2.15,"cell growth or viability, MTT",,9 days,CC50,> 648 µM
COc1cc([C@@H]2c3cc4c(cc3[C@H](O)[C@H]3COC(=O)[C@H]23)OCO4)cc(OC)c1OC,L6,"cell growth or viability, resazurin",,70 h,IC50,0.05 µM
N=c1c2c(-c3ccccc3)c(-c3ccccc3)n(Cc3ccccc3)c2ncn1[C@H]1CC[C@H](O)CC1,,metabolic stability,"human, hepatocytes","1 µM, 4 h",compound remaining,86%
C#Cc1ccc2c(c1)C(c1ccccc1F)=N[C@@H](C)c1c(C(=O)OCC(F)(F)F)ncn1-2,,metabolic stability,"human, liver microsomes",10 min,compound remaining,< 5%
Cc1nc(C(=O)N2CCC[C@H]2C(=O)N[C@@H](CCC2CCCCC2)C(=O)N[C@@H](CC(C)C)C(=O)NC(C)(C)C(=O)N[C@@H](CC(C)C)C(=O)N(C)[C@@H](CC(C)C)C(=O)NC(C)(C)C(=O)NC(C)(C)C(=O)NCCC(=O)NC2(CN(C)C)CCC2)co1,L6,"cell growth or viability, resazurin",,68 h,IC50,> 8.45 µM
